Activity calls are given as the source filed them. No cut-off for these calls is given here.
What was measured:
[1] = biological target: Botulinum neurotoxin type A (Clostridium botulinum) (UniProt P0DPI0); test: Inhibition of Clostridium botulinum recombinant neurotoxin A light chain using SNAPtide as substrate at 10 uM after 1 hr by FRET assay relative to control
In short: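 Single-point FRET at 10 μM ligand: 10 nM light chain, 8 μM SNAPtide, pH 8.2, 37 °C, 1 h incubation, triplicate. Cleavage read at ex 490/em 523 nm. Percent inhibition calculated against uninhibited cleavage at the same substrate and enzyme levels.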

[2] = biological target: Botulinum neurotoxin type A (Clostridium botulinum) (UniProt P0DPI0); test: Binding affinity to nonactivated whole Clostridium botulinum biotinylated neurotoxin A in streptavidin-coated magnetic beads using [14C] labeled compound at 10 uM relative to control
[3] = biological target: Botulinum neurotoxin type A (Clostridium botulinum) (UniProt P0DPI0); test: Binding affinity to nonactivated whole Clostridium botulinum biotinylated neurotoxin A in streptavidin-coated magnetic beads at 10 uM after 1 hr by fluorescence intensity assay relative to control
[4] = biological target: Botulinum neurotoxin type A (Clostridium botulinum) (UniProt P0DPI0); test: Binding affinity to Clostridium botulinum recombinant biotinylated neurotoxin A light chain incubated for 15 mins by scintillation proximity assay
In short: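 Scintillation proximity binding: [3H]paclitaxel at each concentration incubated with 7 nM biotinylated light chain for 15 min at room temperature. Streptavidin-coated polyvinyltoluene SPA beads (2 mg/mL) then added. Run in triplicate, read at 1 h intervals by scintillation counting. Counts corrected for nonspecific binding/nonproximity effects.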

[5] = biological target: Botulinum neurotoxin type A (Clostridium botulinum, UniProt P0DPI0); test: Inhibition of Clostridium botulinum recombinant neurotoxin A light chain using SNAPtide as substrate after 1 hr by FRET assay
In short: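 IC50 from a FRET dose-response: 10 nM light chain preincubated 30 min with inhibitor at 37 °C before adding SNAPtide (8 μM final). Fluorescence read at ex 490/em 523 nm and expressed relative to uninhibited cleavage. Triplicate wells with DMSO controls. IC50 from four-parameter nonlinear regression over two independent experiments.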

[6] = biological target: Botulinum neurotoxin type A (Clostridium botulinum) (UniProt P0DPI0); test: Binding affinity to nonactivated whole Clostridium botulinum biotinylated neurotoxin A in streptavidin-coated magnetic beads using [14C] labeled compound at 25 uM relative to control
[7] = biological target: Botulinum neurotoxin type A (Clostridium botulinum) (UniProt P0DPI0); test: Binding affinity to nonactivated whole Clostridium botulinum biotinylated neurotoxin A in streptavidin-coated magnetic beads using [14C] labeled compound at 50 uM relative to control

Botulinum neurotoxin type A (Clostridium botulinum), sequence (P0DPI0 2-448 limits assumed): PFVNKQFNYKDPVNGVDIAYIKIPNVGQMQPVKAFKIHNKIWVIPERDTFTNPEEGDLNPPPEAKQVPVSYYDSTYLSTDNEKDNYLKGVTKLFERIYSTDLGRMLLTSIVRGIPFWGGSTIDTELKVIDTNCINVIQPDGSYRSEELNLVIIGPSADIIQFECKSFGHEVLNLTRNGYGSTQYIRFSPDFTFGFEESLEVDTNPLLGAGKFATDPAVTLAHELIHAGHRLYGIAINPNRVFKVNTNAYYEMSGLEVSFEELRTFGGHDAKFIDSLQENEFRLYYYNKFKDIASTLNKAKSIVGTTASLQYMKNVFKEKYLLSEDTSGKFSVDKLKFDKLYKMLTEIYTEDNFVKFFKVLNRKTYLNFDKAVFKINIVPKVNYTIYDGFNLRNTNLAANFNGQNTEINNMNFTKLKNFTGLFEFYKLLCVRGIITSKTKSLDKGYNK
Botulinum neurotoxin type A, sequence (P0DPI0 2-448 limits assumed): as above

SMILES | inhibition [1] | Activity [3] | other results
Nc1nc(N)c2nc(CNc3ccc(C(=O)N[C@@H](CCC(=O)O)C(=O)O)cc3)cnc2n1 | 11% | – | –
N[C@@H](CCCc1c(CC[C@H](N)C(=O)O)c[n+](CCCC[C@H](N)C(=O)O)cc1CC[C@H](N)C(=O)O)C(=O)[O-] | 25% | – | –
OCC1(O)OC[C@@H](O)[C@@H](O)[C@@H]1O (stereo partly drawn) | 0% | – | Activity [2]: 5%
CC(=O)O[C@H]1C(=O)[C@]2(C)[C@@H](OC(=O)CCNC(=O)c3ccc(-c4c5cc(F)c(=O)cc-5oc5cc(O)c(F)cc45)c(C(=O)O)c3)C[C@H]3OC[C@@]3(OC(C)=O)[C@H]2[C@H](OC(=O)c2ccccc2)[C@]2(O)C[C@H](OC(=O)[C@H](O)[C@@H](NC(=O)c3ccccc3)c3ccccc3)C(C)=C1C2(C)C | – | 4% | –
CC(=O)O[C@H]1C(=O)[C@@]2(C)[C@H]([C@H](OC(=O)c3ccccc3)[C@]3(O)C[C@H](OC(=O)[C@H](O)[C@@H](NC(=O)CCC4=[N+]5C(C=C4)Cc4c(C)cc(C)n4[B-]5(F)F)c4ccccc4)C(C)=C1C3(C)C)[C@]1(OC(C)=O)CO[C@@H]1C[C@@H]2O (stereo partly drawn) | – | 22% | –
CC(=O)O[C@H]1C(=O)[C@@]2(C)[C@H]([C@H](OC(=O)c3ccccc3)[C@]3(O)C[C@H](OC(=O)[C@H](O)[C@@H](NC(=O)c4ccccc4)c4ccccc4)C(C)=C1C3(C)C)[C@]1(OC(C)=O)CO[C@@H]1C[C@@H]2O [PACLITAXEL] | 85% | – | Activity [4]: Active; IC50 [5]: 5.2 µM; Activity [6]: 7%; Activity [7]: 7%
CC[C@@]1([C@@H]2O[C@@H]([C@H]3O[C@@](O)(CO)[C@H](C)C[C@@H]3C)C[C@@H]2C)CC[C@H]([C@]2(C)CC[C@]3(C[C@H](O)[C@@H](C)[C@@H]([C@@H](C)[C@@H](OC)[C@H](C)C(=O)O)O3)O2)O1 | 38% | – | –
CC(=O)O[C@H]1C(=O)[C@@]2(C)[C@H]([C@H](OC(=O)c3ccccc3)[C@]3(O)C[C@H](OC(=O)[C@H](O)[C@@H](NC(=O)CCC4=[N+]5C(C=C4)Cc4ccc(/C=C/c6ccccc6)n4[B-]5(F)F)c4ccccc4)C(C)=C1C3(C)C)[C@]1(OC(C)=O)CO[C@@H]1C[C@@H]2O (stereo partly drawn) | – | 46% | –

— ChEMBL document CHEMBL2321786, “Paclitaxel is an inhibitor and its boron dipyrromethene derivative is a fluorescent recognition agent for botulinum neurotoxin subtype A” (J Med Chem, 2013)
